PubChem BioAssay AID623889 (Vanderbilt Specialized Chemistry Center, 2012)
Several values for one entry are separate records, joined by “and”; a condition that tells them apart may be missing. Equal entries are not always repeated.

Target: Metabotropic glutamate receptor 4 (Rattus norvegicus) (UniProt P31423)
Assay: rat mGlu4 modulators, glutamate EC50 fold shift, SAR follow-up, mGlu4 lead optimization, HEK/GIRK cells, thallium flux (AID 623889)
Conditions: at 30 µM, stronger effect = higher value; for glutamate max response: measured here: glutamate maximal response with compound
Method in brief: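 Material: HEK cells stably co-expressing GIRK channel, M4 receptor and rat mGlu4. Dosing: single test compound concentration, 30 µM final (from 2x solution). Timing: compound pre-incubation about 2.5 min before glutamate addition. Signal: FluoZin-2 fluorescence thallium flux. Evaluation: leftward fold shift of glutamate curve from four-parameter logistic fits.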

Chain of Metabotropic glutamate receptor 4 (Rattus norvegicus) (P31423 whole entry, looked up): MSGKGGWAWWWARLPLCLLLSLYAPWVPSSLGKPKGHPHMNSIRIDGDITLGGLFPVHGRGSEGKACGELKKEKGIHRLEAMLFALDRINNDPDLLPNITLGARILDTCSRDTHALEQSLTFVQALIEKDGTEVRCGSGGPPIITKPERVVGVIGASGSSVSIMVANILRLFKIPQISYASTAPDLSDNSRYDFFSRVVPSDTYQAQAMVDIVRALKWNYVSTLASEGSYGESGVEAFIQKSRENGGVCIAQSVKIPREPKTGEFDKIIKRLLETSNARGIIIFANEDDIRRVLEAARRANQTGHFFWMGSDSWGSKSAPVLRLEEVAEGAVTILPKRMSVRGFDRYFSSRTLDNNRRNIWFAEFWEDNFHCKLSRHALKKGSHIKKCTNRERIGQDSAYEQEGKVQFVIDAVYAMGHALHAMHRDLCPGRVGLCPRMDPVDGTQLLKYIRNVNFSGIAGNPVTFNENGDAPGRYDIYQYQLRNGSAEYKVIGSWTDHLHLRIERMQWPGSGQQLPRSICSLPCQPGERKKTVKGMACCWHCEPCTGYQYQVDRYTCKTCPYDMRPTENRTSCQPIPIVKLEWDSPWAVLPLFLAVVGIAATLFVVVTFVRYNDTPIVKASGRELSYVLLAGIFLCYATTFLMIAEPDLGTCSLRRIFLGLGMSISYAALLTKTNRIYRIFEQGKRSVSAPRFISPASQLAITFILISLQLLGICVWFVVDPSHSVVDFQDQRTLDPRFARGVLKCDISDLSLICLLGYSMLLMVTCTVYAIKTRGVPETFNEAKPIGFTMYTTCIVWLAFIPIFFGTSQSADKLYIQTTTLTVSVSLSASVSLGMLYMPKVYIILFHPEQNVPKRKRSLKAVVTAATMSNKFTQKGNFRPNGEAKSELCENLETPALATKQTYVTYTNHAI

Compound | fold shift | glutamate max response
Clc1cccc(Nc2noc3cccnc23)c1 | 31.1 and 22.7 and 17.8 | 90.3% and 98.5% and 99.1%
O=C(Nc1ccc2cn[nH]c2c1)c1ccccn1 | 11.9 | 103%
COc1cc2nc(-c3ccccn3)[nH]c2cc1Cl | 3.21 | 90.9%
COc1cc(Nc2noc3cccnc23)ccc1Cl | 6.67 | 84.3%
Clc1cccc(Nc2ncnc3cccnc23)c1 | 4.02 | 87.2%
Clc1ccc2nc(-c3ccccn3)[nH]c2c1 | 15.3 | 87.2%
Fc1cccc(Nc2noc3cccnc23)c1 | 8.9 | 93.6%
FC(F)Oc1cccc(Nc2noc3cccnc23)c1 | 21.7 and 16.3 | 98.4% and 99.7%
CC(C)N(C(=O)c1ccccn1)c1cccc(Cl)c1 | 3.16 | 108%
O=C(Nc1ccc2c(c1)C(=O)NC2=O)c1ccccn1 | 2.52 | 105%
O=C(Nc1cccc(Cl)c1)c1ccccn1 | 30.2 | 88.8%
